Data on 20 compounds can be found in ChEMBL document CHEMBL1152797, “Design and synthesis of 4-methoxyphenylacetic acid esters as 15-lipoxygenase inhibitors and SAR comparative studies of them” (Bioorg Med Chem, 2009).

The IC50 is the concentration that inhibits the measured activity by half.

Molecules are shown by their SMILES. Calls of active or inactive are those of the source. The rule behind the calls is not given here.

Target in the first assay: not listed separately
Kind of assay: Inhibition of human recombinant 15-lipoxygenase b. The procedure, abridged: (§1)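 Human recombinant 15-LO (a or b), expressed in E. coli, at 10 µg/mL final in 50 mM Tris–HCl, pH 7.2. Linoleic acid substrate at 134 µM final, 20 ± 1 °C, compounds in DMSO (1% final). Absorbance read at 234 nm over 60–120 s against an inhibitor-plus-substrate blank. Triplicates, at least six controls; IC50 interpolated linearly near 50% activity.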
Consider `CCOC(=O)Cc1ccc(OC)cc1`, for which the half-maximal inhibitory concentration (IC50) is 63.2 µM.

With `CCCCCOC(=O)Cc1ccc(OC)cc1`, the IC50 turned out to be 11.7 µM.

Another assay deals with Glycine max. Kind of assay: Inhibition of 15-lipoxygenase form soybean at 200 uM.
As to `COc1ccc2c(c1)CCC(=O)C2`, the outcome was inactive.

Take `C=C1CCc2cc(OC)ccc2C1`: the outcome was inactive.

Target in a further assay: not listed separately
Kind of assay: Inhibition of human recombinant 15-lipoxygenase a. The procedure, abridged: as §1
For `CCOC(=O)Cc1ccc(OC)cc1`, the 50% inhibitory concentration (IC50) was found to be 56.7 µM.

`CCCCCOC(=O)Cc1ccc(OC)cc1`: the IC50 was found to be 30.9 µM.

Target in another assay: not listed separately
As to the kind of experiment: Inhibition of 15-lipoxygenase form soybean. Also noted: species or system Glycine max.
Compound `C=C(CC)Cc1ccc(OC)cc1` gave an IC50 of 145 µM.

`COC(=O)Cc1ccc(OC)cc1`: 56.2 µM corresponded to half-maximal inhibition (IC50).

The compound `CCOC(=O)Cc1ccc(OC)cc1` displayed a half-maximal inhibitory concentration (IC50) of 32 µM.

`CCCCCOC(=O)Cc1ccc(OC)cc1` displayed an IC50 of 1.9 µM.

Turning to `C=C(C)Cc1ccc(OC)cc1`, the IC50 was found to be 137 µM.

As to `C=CCc1ccc(OC)c(OC)c1` [METHYLEUGENOL], the IC50 was found to be 96.1 µM.

As to `COc1ccc(CC(=O)OC(C)(C)C)cc1`, the IC50 was 38.7 µM.

For `CCCCCCOC(=O)Cc1ccc(OC)cc1`, the IC50 was found to be 35 µM.

Turning to `COc1ccc(CC(=O)OC2CCCC2)cc1`, half-maximal inhibition (IC50) required 56.5 µM.

`CCCOC(=O)Cc1ccc(OC)cc1` yielded an IC50 of 11.6 µM.

Turning to `COc1ccc(CC(=O)OC2CCCCC2)cc1`, the IC50 is 64 µM.

`COc1ccc(CC(=O)OCC(C)C)cc1`: the IC50 stood at 88.1 µM.

Regarding `CCCCOC(=O)Cc1ccc(OC)cc1`, the IC50 turned out to be 3.8 µM.

Regarding `C=CCc1ccc(O)c(OC)c1` [EUGENOL], the IC50 came to 38.2 µM.

Compound `CCC(=O)Cc1ccc(OC)cc1` showed an IC50 of 33 µM.

As for `C=CCc1ccc(OC)cc1` [ESTRAGOLE], the IC50 stood at 64.1 µM.

The compound `CCC(C)OC(=O)Cc1ccc(OC)cc1` (centres undefined) displayed an IC50 of 35.7 µM.

`COc1ccc(CC(=O)OC(C)C)cc1` showed an IC50 of 34.4 µM.
